Source: PubChem
TAAR1 antagonist: human TAAR1 antagonism | CHO RD-HGA16 TAAR1, Fluo-8 calcium fluorescence, antagonist | inhibition, % at 3 µM | hit rate 1.5% among 360,000 | AID 624466;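 active = inhibition above a per-plate cutoff, the mean inhibition of test compounds on that plate plus 3 SD, cut at about 49% in these data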;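 note: 0% = DMSO plus EC80 beta-PEA response and 100% = DMSO alone without agonist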
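Test system: CHO RD-HGA16 cells bearing hTAAR1 | Reagent: β-PEA, EC80 | Compound dosing: 3 µM, single point | Schedule: Dye loading 75 min at 37 °C, then 30 min room temperature | Signal: Calcium fluorescence with Fluo-8 | Evaluation: Percent inhibition of PEA-evoked calcium signal, max/basal emission ratio | Control set: DMSO-only wells and EC80 β-PEA-stimulated wells | Repeats: Singlicate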
TAAR1 ag: agonists of human TAAR1 | hit rate 0.99% among 360,000 | CHO RD-HGA16 TAAR1, Fluo-8 calcium fluorescence; vehicle wells 0%, saturating PEA agonist 100% | activation, % at 3 µM;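 active = activation above the mean activation of all test compounds in the run plus 3 SD, cut at about 38% in these data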
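Signal – calcium-sensitive Fluo-8 signal, excitation 470-495, emission 515-575 nm · System – RD-HGA16 (CHO) cells co-expressing Gα16 and hTAAR1 · Incubation – 17-24 h seeding, 75 min 37 °C dye, 30 min RT · Compound dosing – 3 µM single concentration · Repeats – no replicates (n 1)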
OX1R antag-1: antagonists of human orexin 1 receptor (OX1R); hit rate 1.8% among 330,000; O43613; inhibition, % at 6.6 µM; AID 485270; OX1R-expressing cells, FRET antagonist read-out; in the data active = inhibition mostly above about 38%, no sharp cut-off; inactive = mostly below about 40%;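 note: 0% = agonist challenge alone and 100% = reference antagonist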
Target sequence (O43613 whole entry, looked up): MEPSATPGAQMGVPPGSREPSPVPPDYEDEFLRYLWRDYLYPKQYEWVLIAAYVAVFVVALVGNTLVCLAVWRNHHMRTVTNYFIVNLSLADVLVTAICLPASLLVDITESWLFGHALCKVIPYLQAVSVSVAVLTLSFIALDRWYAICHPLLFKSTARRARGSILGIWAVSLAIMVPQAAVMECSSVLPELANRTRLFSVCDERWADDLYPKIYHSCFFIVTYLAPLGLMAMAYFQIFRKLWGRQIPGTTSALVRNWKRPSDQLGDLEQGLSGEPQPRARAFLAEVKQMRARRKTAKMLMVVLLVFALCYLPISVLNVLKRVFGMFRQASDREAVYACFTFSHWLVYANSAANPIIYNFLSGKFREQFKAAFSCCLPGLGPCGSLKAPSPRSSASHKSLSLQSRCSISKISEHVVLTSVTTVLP
CHO parental Ca: counter-screen: ATP calcium response change in parental CHO cells; inhibition, % at 5.6 µM; parental CHO-K1, ATP-induced calcium, Fluo-8 fluorescence; hit rate 0.63% among 330,000;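 active = inhibition above that plate's mean sample inhibition plus 3 SD, cut at about 26% in these data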;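 note: 0% = ATP-challenged DMSO wells and 100% = DMSO wells without ATP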
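Material: parental CHO cells / Compound: single nominal dose of 5.6 µM per compound / Signal: Fluo-8 fluorescence / Replicates: singlicate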
OX1R antag-2: antagonists of human orexin 1 receptor; CHO/OX1R cells, Fluo-8 calcium fluorescence, orexin A; inhibition, % at 5 µM; hit rate 0.43% among 330,000;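 active = inhibition above its plate's threshold, mean inhibition of all tested compounds on the plate plus 3 SD, cut at about 37% in these data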;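 note: 0% = orexin A challenge wells and 100% = SB-334867-A antagonist wells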
GPR7 antagonist: human neuropeptides B/W receptor 1 antagonism. GPR7-expressing cells, fluorescence antagonist assay. inhibition, % at 4.4 µM. AID 1861. hit rate 1.1% among 290,000; in the data active = inhibition above about 16%, passing the limit was not always enough;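 note: cells stimulated with the agonist NPW; 0% = agonist with vehicle and 100% = vehicle without agonist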
Target sequence (P48145 whole entry, looked up): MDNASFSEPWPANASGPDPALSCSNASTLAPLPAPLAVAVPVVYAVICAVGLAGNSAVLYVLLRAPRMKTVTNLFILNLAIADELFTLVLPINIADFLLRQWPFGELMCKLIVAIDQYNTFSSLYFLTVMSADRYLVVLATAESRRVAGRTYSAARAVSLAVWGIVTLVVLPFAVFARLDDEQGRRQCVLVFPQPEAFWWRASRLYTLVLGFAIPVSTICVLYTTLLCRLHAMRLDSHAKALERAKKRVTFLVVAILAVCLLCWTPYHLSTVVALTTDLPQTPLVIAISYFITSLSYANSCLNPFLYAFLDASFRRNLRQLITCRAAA
TAAR1 ag conf: human TAAR1 agonism, confirmed; shares compounds with TAAR1 ag; CHO RD-HGA16 TAAR1, Fluo-8 calcium fluorescence; scaled: DMSO 0%, maximal phenethylamine 100%; activation, % at 3 µM; hit rate 82% among 2,400; AID 651783;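 active = activation above a cutoff set at the run's mean compound activation plus 3 SD, cut at about 39% in these data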
Ga16 nonsel ag: nonselective agonist in parental cells, TAAR1 agonist counter-screen | shares compounds with TAAR1 ag | CHO-Ga16 parental, Fluo-8 calcium fluorescence; normalized to maximal ATP response, DMSO zero | activation, % at 3 µM | hit rate 50% among 2,400 | AID 651787;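 active = activation above the run cutoff, the mean activation over all tested wells plus 3 SD, cut at about 12% in these data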;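 note: 0% = DMSO wells and 100% = maximal ATP response on the peak over basal ratio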
TAAR1 desens: human TAAR1 agonist that also desensitizes the receptor | hit rate 46% among 2,400 | AID 651951 | CHO RD-HGA16 hTAAR1, Fluo-8 calcium, beta-PEA response inhibition | shares compounds with TAAR1 ag | inhibition, % at 3 µM;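 active = inhibition above the run cutoff, the mean inhibition of all test compounds plus 3 SD, cut at about 49% in these data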;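 note: beta-PEA stimulus applied at its EC80; loss of beta-PEA calcium signal after compound pretreatment read as receptor desensitization; 0% = DMSO with beta-PEA at EC80 and 100% = DMSO alone without agonist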
Ga16 nonsel ant: nonselective Ga16 antagonism, counter-screen. shares compounds with TAAR1 ag. CHO-Ga16 ATP-induced calcium, Fluo-8 fluorescence. inhibition, % at 3 µM. hit rate 39% among 2,400;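 active = inhibition above the plate's mean compound inhibition plus 3 SD, computed per plate, cut at about 22% in these data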;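 note: 0% = EC80 ATP with DMSO and 100% = DMSO wells without ATP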
Numbers without * were called inactive; nt = not tested or not shown. Sampled rows, rich in hits. Any-hit rate of the full collection: about 4.6%.

SMILES	TAAR1 antagonist	TAAR1 ag	OX1R antag-1	CHO parental Ca	OX1R antag-2	GPR7 antagonist	TAAR1 ag conf	Ga16 nonsel ag	TAAR1 desens	Ga16 nonsel ant
COC(=O)[C@@]1(Cc2ccc(F)cc2)[C@H]2c3cc(C(=O)N4CCCC4)n(CC4CC4)c3C[C@H]2CN1C(=O)c1ccccc1	23	70*	nt	nt	nt	nt	76*	38*	52*	32*
CN1C(=O)C2CN(CCc3ccccc3)CNC2N(C)C1=O (centres undefined)	nt	nt	6	-10	-9	-1	nt	0	nt	-3
CCC(C)(C)C(=O)Nc1ncc(S(=O)(=O)c2ccc([N+](=O)[O-])cc2)s1	39	104*	4	-4	16	25	76*	52*	52*	41*
O=C(O)c1ccccc1-c1ccccc1C(=O)Nc1ccc2c(c1)C(=O)c1ccccc1-2	3	4	nt	nt	nt	nt	nt	nt	nt	nt
Cc1ccccc1N1C(=O)CN(Cc2sccc2C)C1=S	-5	6	18	-18	-17	-3	nt	nt	nt	nt
CCOC(=O)c1ccc(NC(=O)C2C3C=CC(C3)C2C(=O)O)cc1 (centres undefined)	2	9	1	-5	6	3	nt	nt	nt	nt
CCCCNC(=O)c1onc(CSc2ccc(OC)cc2)c1C(=O)O	-6	14	16	0	-9	18	nt	nt	nt	nt
N#CCN1CCN(CC(=O)Nc2cccc3ccccc23)CC1	-8	1	20	-13	-3	-9	nt	nt	nt	nt
C/C(=N\Nc1ncnc2sc(C)c(C)c12)c1ccccn1	104*	135*	34	79*	90*	6	95*	95*	84*	86*
COCc1cc(N2CCN(C(=O)OC(C)(C)C)C[C@H]2C)ccc1N1C[C@@H](C)O[C@@H](C)C1	-29	0	nt	nt	nt	nt	nt	nt	nt	nt
C(=NOCCc1ccccc1)c1cccnc1	nt	nt	nt	nt	nt	nt	nt	0	nt	6
Cc1nc2ncnn2c(N2CCN(C(c3ccccc3)c3ccccc3)CC2)c1C	39	49*	1	16	-5	-4	27	15*	17	9
COc1ccc2[nH]c3c(c2c1)CCN1C(=O)N([C@@H](C)C(=O)NCc2c(F)cccc2Cl)C(=O)[C@]31C	2	2	24	-11	-10	9	nt	nt	nt	nt
Cc1cc(O)c(NC(=O)c2cccc([N+](=O)[O-])c2)cc1C	0	0	11	24	1	-6	nt	nt	nt	nt
O=C(O)C1C2C=CC(C2)C1C(=O)NCCCc1ccccc1 (centres undefined)	28	76*	4	11	7	-4	80*	1	31	3
O=C(CN(Cc1ccccc1)C(=O)c1csnn1)NCCc1ccccc1	25	75*	10	-17	-24	0	68*	6	34	12
O=C(CCCOc1ccccc1)NNC(=O)c1ccncc1	-6	1	8	-11	2	nt	nt	nt	nt	nt
COP(=O)(OC)C(Nc1ccc([N+](=O)[O-])cc1)c1ccccc1 (centres undefined)	-1	3	11	-19	-7	8	nt	nt	nt	nt
O=C(NC1(Cc2ccc(O)cc2)CCCCC1)c1ccccc1	12	-2	19	-9	-14	-7	nt	nt	nt	nt
O=C(Nc1ccc(OCc2ccccc2)cc1)c1cccnc1	57*	88*	42	12	-1	13	94*	30*	75*	26*
NC(N)=N/N=C/c1ccc(OCc2ccccc2Cl)cc1	-11	50*	8	15	13	1	87*	55*	70*	61*
Cc1cc(C(c2ccc(O)cc2)c2cc(C)c(O)cc2C)c(C)cc1O	85*	113*	5	19	29	58*	131*	77*	78*	41*
O=C1CC(N2CCN(c3ccccc3O)CC2)C(=O)N1Cc1ccccc1 (centres undefined)	-13	3	28	-13	-15	-5	nt	nt	nt	nt
CCOCc1nnc(NC(=O)C2c3ccccc3Oc3ccccc32)s1	23	77*	-1	6	2	21	91*	54*	49*	37*
CCSC1=NSC2=NC(=O)/C(=C\c3coc4ccccc4c3=O)C(=N)N12	108*	252*	44	59*	54*	10	204*	279*	103*	99*
SMILES	TAAR1 antagonist	TAAR1 ag	OX1R antag-1	CHO parental Ca	OX1R antag-2	GPR7 antagonist	TAAR1 ag conf	Ga16 nonsel ag	TAAR1 desens	Ga16 nonsel ant
COc1ccc(C(C)(C)C)cc1NC(=O)OC[C@@H]1CSCCS(=O)(=O)N1	-11	5	nt	nt	nt	nt	nt	nt	nt	nt
Cc1cc(C(F)F)n2ncc(C(=O)NCCc3ccccc3Cl)c2n1	14	68*	17	-17	-19	-9	69*	1	32	5
O=C(NC1CCCCC1)c1cccnc1C(=O)O	-3	5	16	2	-12	-2	nt	nt	nt	nt
COc1ccc(CCN2CCC(Nc3nc4ccccc4n3Cc3ccc(F)cc3)CC2)cc1	30	59*	-1	7	5	16	54*	20*	23	16
O=C(N/N=C/c1ccccc1O)C1CC(=O)N(c2ccc(Cl)cc2)C1 (centres undefined)	-10	7	7	-7	-17	-2	nt	nt	nt	nt
O=C(NCc1ccc(F)cc1)c1cccc2c1C(=O)c1ccc(Cl)cc1S2(=O)=O	0	9	nt	nt	nt	nt	nt	nt	nt	nt
O=C(NN1C(=O)C2C(c3ccccc3)C=CC(c3ccccc3)C2C1=O)c1ccncc1 (centres undefined)	24	47*	11	-4	9	-3	18	16*	17	9
CN(C)/C=C/C(=O)c1ccn(S(=O)(=O)c2ccccc2)c1	-16	2	3	-5	10	-18	nt	nt	nt	nt
CCCCOc1cc(NCc2ccccc2)c2ncn(C(C)C)c2c1	50*	66*	24	-50	-91	nt	29	24*	25	24*
Cc1ccc(NS(=O)(=O)c2ccc(C(=O)N3CC(C)CC(C)C3)cc2)cc1 (centres undefined)	102*	141*	0	64*	63*	nt	128*	91*	106*	89*
O=C(O)CCNc1cc2ccccc2cc1C(=O)O	0	3	44	8	-12	-10	nt	nt	nt	nt
